The text below walks through data of ChEMBL document CHEMBL4513216, “Probing the Open Global Health Chemical Diversity Library for Multistage-Active Starting Points for Next-Generation Antimalarials” (ACS Infect Dis, 2020).

This series is described as follows: Toxicity liver stage against HepG2, at 10uM. The series is classed as cell-based. Set-up: test concentration 10 uM, cell line HepG2-A16-CD81EGFP. To be noted: human, HepG2-A16-CD81EGFP cells; read-out: INHIBITION
Summed up:
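Uninfected HepG2-A16-CD81EGFP cells, 3 × 10^3 per well, 1536-well, plated on prespotted compound at 10 μM final, parasite-free screening media added to match infected plates; puromycin 10 μM positive, DMSO 0.5% negative; run in parallel with 48 h PbLuc assay at 37 °C, 5% CO2; viability by CellTiter-Glo luminescence, normalized to controls.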
`CC(C)(C)c1cc(C[C@H]2CNCC[C@H]2CC(=O)NC2CCCCC2)no1`: the cytotoxicity at 10 µM turned out to be 2.82%.
As for `Cc1ccc(CN2C[C@H]3CN(Cc4ccccc4Cl)CCN3C2=O)cc1`, the cytotoxicity at 10 µM was -10.3%.
For the compound `O=C(C1CCOCC1)N1CCN2C(=O)N(Cc3ccc(F)cc3)C[C@H]2C1`, the cytotoxicity at 10 µM was -1.34%.
As for `COc1ccc2c(ccn2CCC(=O)Nc2n[nH]c(C(C)C)n2)c1`, the cytotoxicity at 10 µM was determined as 3.3%.
With `CC(=O)N1CCN(C(=O)Nc2ccccc2)CC2(CC(=O)N(C)C2)C1` (stereo not given), the cytotoxicity at 10 µM was -8.93%.
Turning to `Cc1ccc(S(=O)(=O)N2C[C@@H]3CCN[C@@H]3C2)cc1`, the cytotoxicity at 10 µM is 2.94%.
Turning to `Cc1cnc(N2CC[C@@H]3CN(CCC(C)C)S(=O)(=O)[C@@H]3CC2)nc1`, the cytotoxicity at 10 µM was -3.1%.
Take `Cn1nc(C#N)c2c1CN(C(=O)c1ccsc1)CCC2`: the cytotoxicity at 10 µM is -126%.
Consider `CC(C)n1[nH]c(=O)c2c1NC(=O)CC2c1cccc(O)c1` (stereo not given), for which the cytotoxicity at 10 µM came out at 10.6%.
In the case of `O=C(Nc1nc2c(s1)CN(S(=O)(=O)C1CC1)CC2)c1c(F)cccc1F` it was -14.1%.
As for `O=C(c1nc(-c2ccc3cc[nH]c3c2)no1)N1CCCC1`, the cytotoxicity at 10 µM was -3.29%.
With `COCC1COCCC12CCN(C(=O)CCOc1ccccc1)CC2` (stereo not given), the cytotoxicity at 10 µM is -18.7%.
With `Cc1ccc(CNc2cc3[nH]c(O)nc3cc2C)cc1`, the cytotoxicity at 10 µM is 22.2%.
The same measure for `Cc1cc(C)nc(N(C)CCn2ccnc2C)n1`: -5.42%.
In the case of `CC1CCc2nn(CCNC(=O)Cc3cccs3)c(=O)cc2C1` (stereo not given), the cytotoxicity at 10 µM came out at 6.83%.
`CC(C)(CNC(=O)C(C)(C)Oc1ccc2c(c1)CCCC2=O)C(N)=O`: the cytotoxicity at 10 µM was -2.25%.
Turning to `O=C(Nc1cccnc1)Nc1ccn(CC(F)F)n1`, the cytotoxicity at 10 µM was -4.63%.
As to `CNC(=O)C1Cc2ccccc2CN1C(=O)CC(C)C` (stereo not given), the cytotoxicity at 10 µM is -150%.
Take `COc1ccccc1C(C)(C)NC(=O)c1ccc(F)c(NC(C)=O)c1`: the cytotoxicity at 10 µM is -142%.
The same measure for `NC(=O)CN(Cc1ncc(-c2ccc(Cl)cc2)o1)C1CCCC1`: -1.99%; for `Cc1noc(C2CCN(Cn3cc(Br)cn3)CC2)n1`: 0.277%; for `CCNC(=O)NC(=O)CNC(C)(CC)c1nc(C)cs1` (stereo not given): 6.99%.
As for `CCN(CC(F)(F)F)C(=O)C1CCCN(Cc2ccno2)C1` (stereo not given), the cytotoxicity at 10 µM is -2.33%.
For `CC(C)OCCC(=O)Nc1cccc(N2CCN(CC3CC3)CC2)c1`, the cytotoxicity at 10 µM is -1.11%.
Consider `Cn1nc2c(cc1=O)CN(CC(=O)Nc1cc(C(C)(C)C)no1)CC2`, for which the cytotoxicity at 10 µM is -4.1%.
For `Cc1cccc(C(=O)Nc2cccc3c2CCCC3)n1`, the cytotoxicity at 10 µM was -2.35%.
In the case of `O=S(=O)(CCCS(=O)(=O)c1ccc2c(c1)OCCCO2)c1ccccc1` it was -2.76%; in that of `O=S1(=O)CCC(N2CCN(c3cc(C(F)(F)F)ccn3)CC2)C1` (stereo not given), -3.97%; in that of `COc1cccc(CN(C(=O)Nc2nncs2)C2CCC(O)CC2)c1` (stereo not given), -0.67%.
The same measure for `O=C(c1[nH]nc(C2CC2)c1Cl)N1CCCC1`: -3.78%; for `Cc1cnn(CC(C)NCC(=O)NCCc2cccs2)c1` (stereo not given): 6.41%; for `CC(O)CN1CCC(CN(C)Cc2ccc(C(N)=O)cc2)CC1` (stereo not given): -1.66%.
For the compound `CC(CNC(=O)NCc1ccsc1)CC1(C)OCCO1` (stereo not given), the cytotoxicity at 10 µM was determined as 1.24%.
Regarding `CCCc1cc(NC(=O)c2cccc(N3CCCNC3=O)c2)n[nH]1`, the cytotoxicity at 10 µM came out at 3.14%.
For the compound `COc1c(CNC2(c3ccc(Cl)cc3)CCC2)c(C)nn1C`, the cytotoxicity at 10 µM was 4.22%.
`CC(C)C1CN(C(=O)Nc2cnn(CC(F)F)c2)CCS1` (stereo not given): the cytotoxicity at 10 µM was 12.6%.
With `CC(C)(CC(=O)N(CC(N)=O)C1CCCC1)c1ccccc1`, the cytotoxicity at 10 µM was -4.95%.
For the compound `Cc1ccc(S(=O)(=O)N2CSCC2C(=O)N(C)C2CC2)cc1Cl` (stereo not given), the cytotoxicity at 10 µM was -9.42%.
Regarding `CCCc1nnc(NC2CCN(C3CCCC3)CC2)o1`, the cytotoxicity at 10 µM is -2.66%.
The same measure for `CC(=O)c1ccc(NC(=O)NC(C(=O)N(C)C)C(C)C)cc1` (stereo not given): -5.55%; for `NS(=O)(=O)c1ccc(F)c(C(=O)NCCSC2CCCCC2)c1`: 4.69%; for `Cc1cc(C)nc(N2CCC(c3nnc(CN(C)C)n3C3CC3)CC2)n1`: -0.578%.
With `COc1cccc2c1OCC(C(=O)N1CCN(C3CCCC3)C(=O)C1)C2` (stereo not given), the cytotoxicity at 10 µM is -4.9%.
The same measure for `CCn1ncc2[nH]c(-c3ccc(OC)c(COC)c3)nc21`: 6.34%.
As to `O=C(CCc1nc(Cl)n[nH]1)N1C[C@@H](CN2CCCCCC2)[C@@H](CO)C1`, the cytotoxicity at 10 µM worked out at 0.152%.
For the compound `Cc1cc(NCc2ccc(CO)cc2)n2nc(C)cc2n1`, the cytotoxicity at 10 µM is -7.38%.
In the case of `CN(C)C(=O)N1CCn2nc(CNC(=O)CCc3ccccn3)cc2C1` it was -3.32%.
The same measure for `Cc1cc(N(C)Cc2cc(C)on2)n2nc(C)c(C)c2n1`: 19.2%; for `Cc1cc(C)n(NC(=O)c2ccccc2C)c(=O)c1`: -5.05%.
The same measure for `CCc1nc2n(n1)CC(NCc1cc(OC)c3c(c1)OCCO3)CC2` (stereo not given): -4.93%.
On to `Cn1cnnc1C1CCCN(C(=O)NCCCn2cccn2)C1` (stereo not given), for which the cytotoxicity at 10 µM is -5.42%.
On to `CCN1CCOC(CNCc2ccccc2OCc2cccnc2)C1` (stereo not given), for which the cytotoxicity at 10 µM was -13.1%.
In the case of `O=C(CCN1CCCC1=O)Nc1cnn(-c2ccccc2Cl)c1` it was 5.65%.
For the compound `Cc1nnc(CN(Cc2ccc3c(c2)OCO3)C2CCC(C)CC2)o1` (stereo not given), the cytotoxicity at 10 µM is -1.89%.
For `OC(CN1CCN(Cc2nc(C3CC3)no2)CC1)c1ccccc1` (stereo not given), the cytotoxicity at 10 µM is -10.9%.
For the compound `CCOc1ncccc1C(=O)N1CCC(Nc2ccc(C)nn2)CC1`, the cytotoxicity at 10 µM was -20.6%.
Turning to `Cc1cccc(OCCN2CCCC(c3cc(C(N)=O)[nH]n3)C2)c1` (stereo not given), the cytotoxicity at 10 µM was -11.9%.
The same measure for `O=C(NCc1ccc(-n2cncn2)nc1)c1ccc2c(c1)CCC2`: -16.5%.
Turning to `Cc1nc(C)n(CC2CCCCN2Cc2cscn2)n1` (stereo not given), the cytotoxicity at 10 µM was -5.26%.
As for `Cc1nc(C)n(CC2CCCN2Cc2cnc(C)s2)n1` (stereo not given), the cytotoxicity at 10 µM came out at 0.0757%.
Take `CN1CC(=O)N(c2cccnc2)CC12CCN(C(=O)c1cccn1C)C2` (stereo not given): the cytotoxicity at 10 µM came to 1.14%.
As for `Cc1cccc(CO[C@@H]2CC[C@H]3[C@H]2OCCN3Cc2cc(C)on2)n1`, the cytotoxicity at 10 µM is -3.59%.
On to `CN(C)C(=O)COCc1cncc2c1CCN(Cc1ccccc1)C2`, for which the cytotoxicity at 10 µM is -4.24%.
Regarding `O=C(NCc1cncc2c1CCN(CC1CCOC1)C2)c1ccco1` (stereo not given), the cytotoxicity at 10 µM was -9.55%.
The same measure for `c1coc(CN2Cc3ccnn3CC(COCC3CC3)C2)c1` (stereo not given): -153%.
As for `CC(=O)N1CCCC2(CN(Cc3ccc(C)s3)CCO2)C1` (stereo not given), the cytotoxicity at 10 µM was determined as 0.102%.
On to `O=C(N[C@@H]1CN(C2CCCC2)C[C@@H]2CCCO[C@@H]21)c1cnccn1`, for which the cytotoxicity at 10 µM is -1.58%.
In the case of `CN(Cc1ccco1)C[C@H]1OC[C@@H]2CCN(Cc3ccncc3)C[C@@H]21`, the cytotoxicity at 10 µM is -1.62%.
The same measure for `CNC(=O)[C@@H]1CCO[C@@H]2CCN(C3CCOCC3)C[C@@H]21`: 6.67%.
Regarding `CCN1C(=O)CCC12CCC(NC(=O)c1cc(C)on1)CC2` (stereo not given), the cytotoxicity at 10 µM was -0.0663%.
